Measured values reported in PMC4245983 (Biochemistry, 2014).
“Also recorded” adds a separate entry of the source.

Assays:
HscA386(T212V) = experiment: 2D 1H-15N TROSY-HSQC nucleotide binding to HscA386; parameters: species or system Escherichia coli; details: TED buffer lacking Mg2+, pH 7.5, 10 mM ATP
Procedure, shortened: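 0.3 mM [U-15N]-labelled NBD construct (expressed in Rosetta Blue DE3 in M9 medium with 1 g/L 15NH4Cl, 0.4 mM IPTG, 4 h). Solvent was TED buffer with 7% D2O and 0.02% sodium azide. 2D 1H–15N TROSY-HSQC spectra were taken without nucleotide and with 10 mM ATP at 25 °C, 800 MHz, and compared.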

HscA [1] = experiment: ATPase activity as a function of ATP concentration; type: biochemical, Escherichia coli; details: for Vmax from Michaelis-Menten fit: 2–1000 μM ATP, 1 μM HscA, HMKD pH 7.3, 25 °C, n = 3; for apparent ATP binding affinity, comparison of HscA386 and HscA395: from Km comparison
Procedure, shortened: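 NBD constructs (stop codons at residue 387 or 396; DEAE then Superdex 75 purification) were used at 1 μM in HMKD (50 mM HEPES pH 7.3, 150 mM KCl, 10 mM MgCl2, 1 mM DTT), 25 °C. ATP was 2, 4, 10, 40, 100 and 1000 μM. Pi release was monitored continuously by EnzChek coupled assay at 360 nm against a Pi standard curve. Means of three replicates were fit by nonlinear Michaelis–Menten regression for Km and Vmax.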

HscA [2] = experiment: Steady-state ATPase assay of HscA variants; type: biochemical, Escherichia coli; details: for fold increase in ATPase activity vs HscA386 / fold increase in ATPase activity vs WT HscA: 1 μM HscA, 1 mM ATP, HMKD pH 7.3, 25 °C; for fold increase in ATPase activity vs HscA386: relative to HscA386; for fold increase in ATPase activity vs WT HscA: relative to WT HscA
Procedure, shortened: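 Steady-state hydrolysis at 25 °C in HMKD (50 mM HEPES pH 7.3, 150 mM KCl, 10 mM MgCl2, 1 mM DTT) with 1 μM HscA variant and 1 mM ATP. Pi release was followed continuously by EnzChek enzyme-coupled assay at 360 nm and converted via a Pi standard curve to min–1. Three or more replicates. Linker peptide was dissolved in HMKD with 10% DMSO and added at 5–500 μM final.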

[3] = Differential scanning fluorimetry; type: physicochemical; details: relative to HscA386
Procedure, shortened: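 2 μM protein in 5 mM HEPES pH 7.3, 10 mM MgCl2, 10 mM KCl with 10 μM SYPRO orange, in triplicate. Heated 15–99 °C in a real-time PCR instrument; excitation 492 nm, emission 610 nm. Tm was taken where the first derivative of fluorescence reached its minimum.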

WT HscA [4] = experiment: Steady-state ATPase assay of WT HscA with HscB or IscU; type: biochemical, Escherichia coli; details: for effect on ATPase activity of WT HscA: 50-fold molar excess of HscB or IscU, 25 °C, n = 3
Procedure, shortened: (§1)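 HscB or IscU (50-fold molar excess, 50 μM) was added to 1 μM HscA variant (full-length WT or NBD construct). Reactions used HMKD buffer pH 7.3 with 1 mM ATP at 25 °C. Phosphate release was monitored continuously by EnzChek coupled assay at 360 nm, calibrated with a Pi standard curve. Three or more replicates.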

HscA386 [5] = experiment: Steady-state ATPase assay of HscA386; type: biochemical, Escherichia coli; details: for effect on ATPase activity of HscA386: 50:1 molar ratio (50 μM HscB or IscU), 25 °C, n = 3; for effect on ATPase activity of HscA386 by linker peptide: 5–500 μM linker peptide, 1 μM HscA386, HMKD with 10% DMSO
HscA389 = experiment: Steady-state ATPase assay of HscA389 with HscB or IscU; type: biochemical, Escherichia coli; details: 50:1 molar ratio (50 μM HscB or IscU), 25 °C, n = 3
Procedure, shortened: as §1

HscA395 = experiment: Steady-state ATPase assay of HscA395 with HscB or IscU; type: biochemical, Escherichia coli; details: 50:1 molar ratio (50 μM HscB or IscU), 25 °C, n = 3
Procedure, shortened: as §1

WT HscA [6] = details: J-domain interactions; cited from earlier work
IscU = details: cited from earlier work
HscA386 [7] = experiment: 2D 1H-15N TROSY-HSQC linker peptide binding to HscA386; parameters: species or system Escherichia coli; details: 0.2 mM [U-15N]HscA386, 3 mM linker peptide (15-fold molar excess), TED buffer, 900 MHz
[8] = Solubility of linker peptide; type: physicochemical; details: TED buffer pH 7.5 without DMSO, upper limit concentration of 3 mM

Nc1ncnc2c1ncn2[C@@H]1O[C@H](COP(=O)(O)OP(=O)(O)OP(=O)(O)O)[C@@H](O)[C@H]1O [ATP]
ATP binding in the absence of Mg2+ (TROSY-HSQC) (HscA386(T212V)): nearly superimposable

HscA386: isolated nucleotide-binding domain (NBD) of HscA
Vmax from Michaelis-Menten fit (HscA [1]): 0.039 ± 0.001 min^–1
apparent ATP binding affinity, comparison of HscA386 and HscA395 (HscA [1]): equivalent; also recorded: identical within experimental error

HscA389: NBD of HscA containing a short (three-amino acid) linker peptide, LLL motif
fold increase in ATPase activity vs HscA386 (HscA [2]): 7 fold
fold increase in ATPase activity vs WT HscA (HscA [2]): 9 fold

HscA395: NBD of HscA containing the full-length (nine-amino acid) linker peptide
fold increase in ATPase activity vs HscA386 (HscA [2]): 13 fold
fold increase in ATPase activity vs WT HscA (HscA [2]): 17 fold
fold faster ATP hydrolysis than HscA386 in the presence of linker peptide (HscA [2]; relative to HscA386 + 500 μM linker peptide): 3 fold
Vmax from Michaelis-Menten fit (HscA [1]): 0.446 ± 0.016 min^–1
apparent ATP binding affinity, comparison of HscA386 and HscA395 (HscA [1]): equivalent; also recorded: identical within experimental error
basal thermostability vs HscA386 [3]: higher than those of HscA386; also recorded: increases basal thermostability in comparison to that of HscA386

HscB: Hsp40-type cochaperone of HscA
fold increase in ATPase activity of WT HscA (WT HscA [4]; 1 μM WT HscA with 50 μM HscB): 8 factor
effect on ATPase activity of WT HscA (WT HscA [4]): enhanced
effect on ATPase activity of HscA386 (HscA386 [5]): not affected; also recorded: did not elicit any stimulation of ATPase activity; also recorded: neither the isolated NBD (HscA386) nor the NBD with a full interdomain liker (HscA395) was receptive to ATPase stimulation
effect on ATPase activity of HscA389 (HscA389): not affected; also recorded: did not elicit any stimulation of ATPase activity
effect on ATPase activity of HscA395 (HscA395): not affected; also recorded: did not elicit any stimulation of ATPase activity; also recorded: neither the isolated NBD (HscA386) nor the NBD with a full interdomain liker (HscA395) was receptive to ATPase stimulation
HscB-mediated activation of full-length HscA ATPase activity (WT HscA [6]): sensitive to HscB-mediated activation of ATPase activity
preferential binding to conformational state of IscU (IscU): binds preferentially to the S-state

IscU: scaffold protein, substrate of HscA
effect on ATPase activity of WT HscA (WT HscA [4]): enhanced
effect on ATPase activity of HscA386 (HscA386 [5]): no effect on the ATPase activities of any of the NBD variants; also recorded: not affected
effect on ATPase activity of HscA389 (HscA389): no effect on the ATPase activities of any of the NBD variants; also recorded: not affected
effect on ATPase activity of HscA395 (HscA395): no effect on the ATPase activities of any of the NBD variants; also recorded: not affected

LLLDVIPLS [linker peptide]
effect on ATPase activity of HscA386 by linker peptide (HscA386 [5]): A concentration dependence was observed
effect on ATPase activity of HscA386 by linker peptide (HscA386 [5]; listed as synthetic peptide): stimulated its ATPase activity
binding of linker peptide to HscA386 (chemical shift perturbation) (HscA386 [7]): widespread chemical shift perturbations, including distinct broadening of some signals; also recorded: relatively weaker binding interactions; also recorded: weakly binding
binding of linker peptide to HscA386 (chemical shift perturbation) (HscA386 [7]; listed as synthetic peptide): widespread NMR chemical shift perturbations indicative of a binding interaction
solubility of linker peptide in TED buffer [8]: partially dissolved
